Publication PMC3546147 (Bioorganic & medicinal chemistry, 2012)

Assays:
DU145 = conditions: read-out: GI50, DU145, prior hit; cited from earlier work
A549 = conditions: read-out: GI50, A549, prior hit; cited from earlier work
KB [1] = conditions: prior hit; cited from earlier work
KB [2] = assay: Antiproliferative SRB assay, KB; format: cell-based, human; conditions: positive control
How it was run: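 Human nasopharyngeal epidermoid carcinoma KB cells, tested in a panel with A-549, P-gp-expressing KBVIN and DU145 lines. Cytotoxicity was read by the sulforhodamine B (SRB) method, with a reference compound run alongside. GI50 is the molar drug concentration causing 50% tumor cell growth inhibition.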

SMILES: COc1ccc(Nc2nc(Cl)ccc2[N+](=O)[O-])cc1 [1a, 6-chloro-N-(4-methoxyphenyl)-3-nitropyridin-2-amine]
- GI50 (DU145): 3.83 µM
- GI50 (A549): 13.5 µM
- GI50, KB (KB [1]): 7.19 µM

SMILES: CC(=O)O[C@H]1C(=O)[C@@]2(C)[C@H]([C@H](OC(=O)c3ccccc3)[C@]3(O)C[C@H](OC(=O)[C@H](O)[C@@H](NC(=O)c4ccccc4)c4ccccc4)C(C)=C1C3(C)C)[C@]1(OC(C)=O)CO[C@@H]1C[C@@H]2O [Paclitaxel]
- GI50 ± SD, KB (KB [2]): 0.00777 ± 0.00084 µM
- GI50 ± SD, KB (KB [2]; listed as paclitaxel): 0.008 µM
